Most compounds without a hit are left out; they make up all but 1.8% or so of the library.
LEDGF integ inh: blocks HIV-1 LEDGF/p75-dependent DNA integration | TR-FRET IN-LEDGF/p75 DNA integration, Eu/Cy5 | inhibition, % at 3.7 µM | 0.64% of 370,000 active | AID 743269;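 active = inhibition above the screen-wide mean plus 3 SD, cut at about 13% in these data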;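 also: signal is the Cy5 over europium emission ratio at 671 and 618 nm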
MBD2 DNA inh: inhibitors of human MBD2 binding to methylated oligonucleotide; Q9UBB5; TR-FRET; inhibition, % at 4.4 µM; 0.31% of 370,000 active; AID 686964; in the data active = inhibition above about 13%
TDP2 inh: blocks human TDP2 phosphodiesterase activity; recombinant TDP2, T5PNP hydrolysis, p-nitrophenol absorbance 415 nm; AID 720702; O95551; 0.34% of 370,000 active; inhibition, % at 12.8 µM;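 active = inhibition above the mean of all tested compounds plus 3 SD, set per campaign, cut at about 25% in these data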
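Assay system: Recombinant human TDP2 | Quantity: 120 nM TDP2 per well | Incubation: 2 h at 37 °C | Signal: Epi absorbance | Evaluation: Percent inhibition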
core dimer inh: blocks dimerization of HCV core protein; TR-FRET GST/Flag-core106 dimerization, 1536-well; 0.33% of 300,000 active; inhibition, % at 5 µM;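 active = inhibition above the mean of all tested compounds plus 3 SD, set per screening campaign, cut at about 45% in these data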
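assay system = GST-tagged and Flag-tagged HCV core protein residues 1-106 | controls = unlabelled core106 and no-GST-core106 wells | incubation = compound-protein-antibody incubation 4 h at 22.5 °C | probe or stimulus = Eu donor and XL665 acceptor anti-tag antibodies | read-out = % inhibition based on acceptor/donor emission ratio | signal = TR-FRET 671 and 617 nm emission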
UHRF1 binding: UHRF1 methyl-DNA binding inhibition | AID 687016 | inhibition, % at 4.4 µM | 0.75% of 370,000 active | UHRF1 binding to methylated oligo, TR-FRET; in the data active = inhibition above about 21%;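 also: UHRF1 SRA domain binding a hemimethylated CpG hairpin DNA probe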
Target sequence (Q96T88 whole entry, looked up, the tested form may be a part): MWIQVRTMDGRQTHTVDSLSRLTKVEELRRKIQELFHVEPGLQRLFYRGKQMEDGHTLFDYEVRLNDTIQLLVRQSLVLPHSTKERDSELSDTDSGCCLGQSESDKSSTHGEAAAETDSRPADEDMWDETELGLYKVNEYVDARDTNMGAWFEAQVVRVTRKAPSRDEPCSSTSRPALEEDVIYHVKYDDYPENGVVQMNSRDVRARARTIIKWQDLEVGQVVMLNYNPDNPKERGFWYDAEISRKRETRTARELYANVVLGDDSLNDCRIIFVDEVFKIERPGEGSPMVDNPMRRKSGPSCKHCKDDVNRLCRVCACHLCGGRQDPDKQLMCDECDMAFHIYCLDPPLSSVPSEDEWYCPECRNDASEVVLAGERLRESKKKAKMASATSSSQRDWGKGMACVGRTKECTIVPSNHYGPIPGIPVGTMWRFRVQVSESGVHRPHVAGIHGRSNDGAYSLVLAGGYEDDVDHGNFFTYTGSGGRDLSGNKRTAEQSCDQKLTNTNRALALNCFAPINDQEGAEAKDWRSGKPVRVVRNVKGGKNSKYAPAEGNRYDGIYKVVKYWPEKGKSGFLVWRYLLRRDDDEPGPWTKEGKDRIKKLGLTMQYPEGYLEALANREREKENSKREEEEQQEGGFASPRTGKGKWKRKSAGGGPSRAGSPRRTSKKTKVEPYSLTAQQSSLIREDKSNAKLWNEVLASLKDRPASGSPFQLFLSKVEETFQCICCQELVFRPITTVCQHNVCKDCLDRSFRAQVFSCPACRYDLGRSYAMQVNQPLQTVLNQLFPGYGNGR
Of the large screens only hits and unclear results are named; the others gave an inactive call.

CCOc1ncccc1C(=O)Nc1ccc(F)c(Cl)c1	UHRF1 binding 76.2
Cc1cc(CSc2ccccc2)ccc1NC(=O)c1ccc(Br)cc1	UHRF1 binding 33
Cc1ccc(N=Cc2c(O)n(-c3ccc4c(c3)OCO4)c(=O)c3ccccc23)cc1	core dimer inh 62
Cc1nn(CCC(=O)NNC(=O)Nc2ccccc2F)c(C)c1[N+](=O)[O-]	none (no result: core dimer inh)
COc1ccc(/C=C2\SC(=S)N(C(Cc3ccccc3)C(=O)O)C2=O)cc1 (configuration not stated)	none (no result: core dimer inh)
Cc1cc(C)c(C)c(S(=O)(=O)N2CCN(C)CC2)c1C	UHRF1 binding 39
COc1ccc(CCNCC(=O)Nc2ccc(C)c(Br)c2)cc1OC	none
Nc1nc(Cn2nnc(-c3ccccc3Cl)n2)nc(N2CCOCC2)n1	UHRF1 binding 29
CC(C)NC(=O)c1ccc(CSCc2ccccc2Cl)o1	UHRF1 binding 24.9
O=c1cc(-c2ccc(O)cc2)oc2cc(O)c([C@@H]3O[C@H](CO)[C@@H](O)[C@H](O)[C@H]3O)c(O)c12	none (no result: core dimer inh)
COc1ccc(NC(=O)CCc2nnc3ccc(N4CCC(C)CC4)nn23)cc1	none
CC(=O)N1c2ccc(S(=O)(=O)N3c4ccccc4CC3C)cc2CC1C (configuration not stated)	none
CCn1c2ccccc2c2cc(NC(=O)COC(=O)c3ccc(F)cc3Cl)ccc21	none (no result: core dimer inh)
COc1cc(-c2nnc(NC(=O)c3ccc(S(=O)(=O)N4CCOCC4)cc3)o2)cc(OC)c1OC	UHRF1 binding 82
Nc1nc(-c2ccco2)cs1	none
O=C(N/N=C/c1ccc(OCc2ccccc2)cc1)c1ccncc1	none
CCOC(=O)N1CCN(S(=O)(=O)c2ccc(C(=O)Nc3nnc(CSC)o3)cc2)CC1	UHRF1 binding 31
O=C1NCCCC2c3cc(O)c4ccccc4c3OC12N1CCCCC1 (configuration not stated)	TDP2 inh 57
CC1(C(=O)Nc2ccc(Cl)c(Cl)c2)CCN1C(=O)C1CCCCC1 (configuration not stated)	UHRF1 binding 22 (no result: core dimer inh)
N/C(=N\OC(=O)/C=C/c1ccc(Br)cc1)c1ccccn1	UHRF1 binding 23
Cc1ccc(C(=O)N(C)[C@H]2C[C@H]3c4[nH]c5c(-c6ccc7c(c6)OCO7)cccc5c4CCN3C[C@H]2[C@H](C)O)cc1	none (no result: core dimer inh)
Cc1c[nH]c2cccc(-c3ccc4c(c3)OCO4)c12	none (no result: core dimer inh)
CCOC(=O)c1sc(Nc2ccccc2Cl)nc1C	UHRF1 binding 26.6
COC(=O)c1ccc2nc(C3CCCCC3)c(Cc3ccccc3OC)n2c1	none (no result: core dimer inh)
O=C(N/N=C/c1ccc([N+](=O)[O-])o1)c1cn(-c2ccccc2)nc1-c1ccc(Cl)cc1	core dimer inh 46.1
COC(=O)c1ccc(Cn2cnc3c(cnn3-c3ccc(Cl)cc3)c2=O)o1	UHRF1 binding 32.0
CCCC[C@H](CCCc1ccc(F)cc1)CCC(=O)N(c1ccccc1)c1ccccc1	none (no result: core dimer inh)
COCCN1C(=O)COc2ccccc2C1C(=O)Nc1c(C)cccc1C (configuration not stated)	UHRF1 binding 21 (no result: core dimer inh)
CC(COc1cc(F)cc(F)c1)CN1CCC(C(O)(c2ccccc2)c2ccccc2)CC1 (configuration not stated)	none (no result: core dimer inh)
COC(=O)[C@@]12CCCCC3=C1N(CCC3)C(=O)[C@H]2CC(=O)NCCC(C)C	none (no result: core dimer inh)
N#CC1=C(N)OC2=C(CC/C2=C\c2ccc(F)cc2)C1c1ccc(F)cc1 (configuration not stated)	core dimer inh 52.1 (no result: LEDGF integ inh, MBD2 DNA inh, TDP2 inh, UHRF1 binding)
c1ccc2c(C(c3nnnn3-c3ccc4c(c3)OCCO4)N3CCCC3)ccnc2c1 (configuration not stated)	none (no result: core dimer inh)
CSc1ccccc1C(=O)Nc1cccc(C(C)O)c1 (configuration not stated)	UHRF1 binding 21
CN(CC#CC1(O)c2ccccc2-c2ccccc21)Cc1ccccc1	UHRF1 binding 23
Cc1cc(C)c2nc(NNC(=O)c3ccc(S(=O)(=O)N4CCc5ccccc5C4)cc3)sc2c1	LEDGF integ inh 20, core dimer inh 52
CC(C)CNc1cccc2c1S(=O)(=O)N(Cc1cn(Cc3cccc(F)c3)nn1)Cc1ccccc1O2	none (no result: core dimer inh)
CC(=O)c1c(C)[nH]c(C(=O)OCC(=O)Nc2ccccc2Cl)c1C	none
CCOC(=O)[C@@]12CN(C(=O)OC(C)(C)C)CC=C1N(Cc1ccc(OC)cc1)C(=O)[C@H]2CC(=O)NCCc1ccccc1OC	none (no result: core dimer inh)
CCCC(=O)N1CCC[C@]2(CC[C@H](CCC#N)O2)C1	none (no result: core dimer inh)
Cc1cc(=O)oc2cc(OCC(=O)c3ccc4c(c3)NC(=O)CO4)ccc12	core dimer inh 63
CCC(=O)N(C1=C(NC)C(=O)c2ccccc2C1=O)C(C)C	none
CC1(C)CC(=O)C2=C(C1)N(CC1CCCO1)C(=O)NC2(C(F)(F)F)C(F)(F)F (configuration not stated)	UHRF1 binding 22.6
CNC(=S)Nc1cc(OC)c(NC(=O)c2ccco2)cc1OC	UHRF1 binding 43
COC(=O)c1ccc(Cn2cnc3c(cnn3-c3ccc(F)cc3)c2=O)o1	none
O=C(CCn1nnc(-c2cccs2)n1)NCc1ccco1	none (no result: core dimer inh)
COC(=O)[C@]12C[C@H](CC(=O)NCc3ccccc3)C(=O)N(Cc3cccc4ccccc34)C1=C[C@H](C(C)(C)C)O[C@@H]2C	none (no result: core dimer inh)
S=c1[nH]nc(-c2ccco2)n1-c1ccccc1Cl	none
Cc1ccc(SC2=C(Sc3ccc(C)cc3)C(=O)c3ccccc3C2=O)cc1	none
CCC1(CC)NC(=O)N(CC(=O)Nc2sc3c(c2C(N)=O)CCC3)C1=O	core dimer inh 82.6
CCCCNS(=O)(=O)/C=C/c1ccc(F)cc1CNC(=O)OC(C)(C)C	none (no result: core dimer inh)
CCC[C@H]1[C@@H](OC(=O)NCc2ccc(C(F)(F)F)cc2)CC[C@@]23CCCN2C(=O)CCC[C@@H]13	none (no result: core dimer inh)
COc1ccccc1NC(=O)N1CCN(C)CC1	UHRF1 binding 34.1
O=C1[C@@H](Oc2ccccc2)[C@@H](c2ccccc2)N1c1ccccc1	UHRF1 binding 22.4 (no result: core dimer inh)
COc1ccc(-n2c(C)cc(C(=O)CN3C(=O)c4ccccc4C3=O)c2C)cc1	none
O=C(OC12CCCN(C1)/C(=C/c1cccc(Cl)c1)C2)c1ccco1 (configuration not stated)	none (no result: core dimer inh)
Cc1ccnc(-n2c(C)cc(C=O)c2C)c1	UHRF1 binding 23
CCCCn1nnnc1C(CC)N1CCN(C/C=C/c2ccccc2)CC1 (configuration not stated)	UHRF1 binding 22 (no result: core dimer inh)
Cc1cccc(Cc2cnc(NC(=O)CN3C(=O)/C(=C/c4ccccc4)SC3=S)s2)c1	core dimer inh 62.3
COC(=O)[C@]12C[C@H](CC(=O)N3CCN(C(=O)c4ccco4)CC3)C(=O)N(CCc3ccc(OC)c(OC)c3)C1=C[C@H](C(C)(C)C)O[C@@H]2C	none (no result: core dimer inh)
COc1ccc(C)c2sc(N3CCCC3)nc12	UHRF1 binding 25

Compound activity as filed in PubChem.
